# DENV2 CPE: DENV2-induced cell death inhibition; hit rate 1.7% among 350,000; CPE inhibition, % at 9.99 µM; DENV2-infected cells, cytopathic effect rescue, plate reader; in the data active = CPE inhibition above about 20%, passing the limit was not always enough; inconclusive = no clear call, values can overlap the other calls; tested in BHK-21 cells;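 also: 0% = median of neutral control wells and 100% = median of positive control wells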
# HIV Env fusion: blocks HIV Env-driven cell-cell fusion; hit rate 1.1% among 360,000; HeLa-JRFL Env/CEM21 cell fusion, luciferase; inhibition, % at 12.3 µM;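 active = mean replicate inhibition score of at least 50 and every replicate individually at or above 50; inconclusive = only one of the two criteria met; inactive = mean below 50 and not all replicates reaching 50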;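 also: 0% = plate neutral controls and 100% = maraviroc near 300 nM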
# Ecoli rRNA inh: inhibits bacterial ribosomal RNA function over humanized ribosomes; E. coli WT GFP vs humanized-ribosome RFP mutants, fluorescence, 24 h; stronger effect = lower value; DMSO median 0, no signal -100; GFP signal change (wild-type ribosome), % (test concentration not listed); hit rate 1.6% among 350,000;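 active = significant combined selectivity score with lowered wild-type GFP, culture density cut under 30%, mutant RFP and density less affected; inactive = any of these conditions unmet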
# FN deposit inh: fibronectin deposition inhibition | AH1F fibroblasts, Alexa488-fibronectin deposition fluorescence, overnight | inhibition, % at 12.6 µM | hit rate 0.086% among 350,000 | AID 743247;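 active = mean inhibition across replicates of 30% or more, regardless of how many single replicates reach that level; inconclusive = mean under 30% yet at least half of replicates reach 30%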;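 also: positive control wells lacked labelled fibronectin entirely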
#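 Assay system: AH1F fibroblasts / Quantity: 10000 cells per well / Medium: DMEM plus 2% serum, read in PBS / Reagent: labelled fibronectin 24 nM / Dosing: single dose, pinned / Times: 1 h cell attachment, overnight exposure to compound and label / Signal: fluorescence, ex 485 nm, em 525 nm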
# PGC1a acetyl inh: modulators of PGC1a acetylation. U2OS PGC1a acetylation, AlphaScreen anti-acetyl-lysine; with virally co-expressed GCN5 acetyltransferase. inhibition, % at 15.6 µM. hit rate 0.17% among 350,000;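 active = every replicate shows inhibition of at least 40%; inconclusive = mean inhibition at least 40% but some replicate below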;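 also: 0% = neutral control wells and 100% = positive control wells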
# PglD DTNB: blocks C. jejuni PglD acetyltransferase activity; purified PglD enzyme, DTNB colorimetric CoA detection; inhibition, % at 12.5 µM; hit rate 0.098% among 360,000; in the data active = inhibition above about 16%, passing the limit was not always enough; inconclusive = no clear call, values can overlap the other calls
# HepG2 tox: cytotoxic compounds in HepG2 cells. shares compounds with Ecoli rRNA inh. HepG2 viability, ATP luminescence, 72 h. activity change, negative = cytotoxicity, unspecified at 26 µM. 30 tested, under 10 active. AID 743480;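 active = compounds whose fitted half-maximal signal-loss concentration is at most twice their highest valid dose; inconclusive = flat curve with 30 to 70% signal loss, or poor fit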
# AID977621: growth inhibition of wild-type GFP E. coli, dose response, H69 mutant RFP, cherry-pick | shares compounds with Ecoli rRNA inh | E. coli wild-type GFP strain growth, fluorescence, 24 h | activity change, negative = inhibition at 50 µM | 1,900 tested, under 10 active;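 active = Wild-type ribosome reporter drop at least double the humanized mutant ribosome reporter drop, growth loss under a set limit; inconclusive = no clear call, values can overlap the other calls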;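 also: wild-type GFP and H69 mutant RFP strains grown together 50/50 in each well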
# AID977628: E. coli growth inhibition, wild-type GFP versus h24 humanized RFP strain, dose response, h24 mutant RFP vs wild-type GFP, cherry-pick. shares compounds with Ecoli rRNA inh. E. coli WT GFP strain growth, fluorescence, 24 h. activity change, negative = inhibition at 50 µM. 1,900 tested, under 10 active. AID 977628;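 active = compound lowering the normal-ribosome reporter at least twice as much as the humanized-ribosome reporter, growth loss under a set limit; inconclusive = no clear call, values can overlap the other calls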;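 also: wild-type GFP and h24 humanized RFP strains co-cultured 1 to 1 per well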
# The depositor's hits bear a star; ? = inconclusive; nt = no result given; [ ] = remark or other dose. Only some compounds are listed: those with a hit (about 3.5% of all), similar ones and a draw of the others.
SMILES,DENV2 CPE,HIV Env fusion,Ecoli rRNA inh,FN deposit inh,PGC1a acetyl inh,PglD DTNB,AID977621,AID977628,others
CCCC(=O)Nc1cccc(C(=O)Nc2ccccc2OCC)c1,-3.5,9.8,-27.4*,4.5,nt,nt,0.936,-9.01,
C[C@H](CO)N1C[C@H](C)[C@@H](CN(C)Cc2ccc(-c3ccccc3)cc2)OCc2ccccc2-c2c(n(C)c3ccccc23)C1=O,12.0,nt,4.5,16.4,nt,nt,nt,nt,
Cc1ccsc1C(=O)C1CCCN(Cc2cc(F)ccc2-n2cccn2)C1 (centres undefined),-4.5,18.1,-32.6*,-14.7,nt,nt,-12.9,-13.8,
O=C(O)CC(CC(=O)Nc1ccc(Oc2ccccc2)cc1)c1ccccc1 (centres undefined),-7.7,3.2,-26.9*,-0.8,nt,nt,-18.8,-22.5,
COc1ccc(Cl)cc1NC(=O)C1Cc2ccccc2CN1S(C)(=O)=O (centres undefined),8.9,-0.3,-19.8*,-2.8,6.4,4.3,nt,-18.9,
O=C1N[C@@H](c2ccccc2)COCc2cn(nn2)CC[C@@H]1Cc1ccc(C(F)(F)F)cc1,nt,nt,-0.9,5.0,nt,nt,nt,nt,
O=C(Nc1ccc2c(c1)OCO2)c1cccc(S(=O)(=O)N2CCCC2)c1,-5.1,nt,-13.8*,nt,-14.6,nt,?,nt,
Cn1cnc([N+](=O)[O-])c1Oc1ccccc1,nt,16.4,-36.8*,0.5,nt,nt,2.46,-2.13,
C[C@H](CO)N1C[C@H](C)[C@@H](CN(C)S(=O)(=O)c2ccccc2)Oc2c(NC(=O)Nc3ccccc3)cccc2C1=O,-11.5,-6.2[16.7 µM],-1.3,3.4,-13.1,3.8,nt,nt,
Cc1noc(C)c1NC(=O)Nc1cccc2c1O[C@@H](CN(C)Cc1ccccc1)[C@H](C)CN([C@H](C)CO)C2=O,-6.0,-2.1[16.7 µM],-1.4,nt,nt,-3.7,nt,nt,
COc1cc(CN2CC3(CCN(S(=O)(=O)c4cccc(F)c4)CC3)c3c([nH]c4cc(OC)ccc34)[C@@H]2CO)cc(OC)c1,15.4,nt,1.4,nt,-2.8,nt,nt,nt,
COc1ccc(-c2noc(CCc3ccccc3)n2)cc1,-7.2,-8.3,-19.9*,3.4,-0.9,1.8,-0.821,-1.84,
CC1CCc2c(sc3ncn4c(SCC(=O)NCc5ccco5)nnc4c23)C1 (centres undefined),2.9,nt,-20.0*,nt,23.1,0.0,-10.7,-8.4,
COCC(=O)N(C)C[C@H]1Oc2cc(C#CCC(C)C)ccc2S(=O)(=O)N([C@H](C)CO)C[C@H]1C,-15.1,-11.2[16.7 µM],-2.4,-8.1,-11.5,2.2,nt,nt,
CC(=O)c1sc2nsc(SCCN3CCOCC3)c2c1N,0.5,-11.8,nt,8.2,2.5,1.0,nt,nt,
CCC(=O)N1CC2(C1)CN(Cc1cc(F)ccc1F)[C@H](CO)c1c2c2ccc(OC)cc2n1C,nt,nt,-4.2,nt,nt,nt,nt,nt,
CCc1cc2ccc(OC)cc2nc1SCC(=O)N1CCN(C(=O)c2ccco2)CC1,-2.6,20.2,-25.5*,-2.7,6.6,0.3,-21,nt,
c1cncc(-c2nc3cc4ccccc4cc3[nH]2)c1,2.3,nt,-26.3*,nt,-2.3,3.5,-3.11,nt,
C[C@H]1CN([C@@H](C)CO)C(=O)Cc2cc(NC(=O)CCC(F)(F)F)ccc2O[C@@H]1CN(C)C(=O)Nc1ccc(F)cc1,0.0,nt,5.5,nt,6.4,-3.7,nt,nt,
COc1ccccc1-n1c(SCC(=O)O)nc2c(sc(=S)n2-c2ccc(Cl)c(C)c2)c1=O,-5.4,6.2,-33.5,3.9,0.1,-1.5,nt,nt,
CN1c2ccc(C#Cc3cccnc3)cc2[C@@H]2[C@@H](CCN2C(=O)c2cccc(F)c2)[C@H]1CO,59.0*,nt,-38.5*,5.8,-32.4,4.0,2.55,nt,
C[C@H](CO)N1C[C@H](C)[C@H](CN(C)C(=O)Nc2cccc3ccccc23)Oc2ncccc2C1=O,-0.1,-5.9[16.7 µM],12.1,2.6,1.3,-1.8,nt,nt,
COc1ccc([C@@H]2CC=CC[C@@H](C)Oc3ccccc3C(=O)N(C)[C@H](C(C)C)C(=O)N2)c(OC)c1 (mixture of isomers),nt,nt,-7.9,6.4,nt,nt,nt,nt,
Cc1ccc2cccc(OCc3ccccc3)c2n1,-3.5,6.9,-26.3*,10.4,11.6,0.8,-10.5,-8.02,
C[C@@H]1CN([C@@H](C)CO)C(=O)c2cc(N(C)C)ccc2O[C@@H](C)CCCCO[C@H]1CN(C)C(=O)c1ccccc1,8.5,-9.9[16.7 µM],-2.6,nt,-3.5,0.3,nt,nt,
SMILES,DENV2 CPE,HIV Env fusion,Ecoli rRNA inh,FN deposit inh,PGC1a acetyl inh,PglD DTNB,AID977621,AID977628,others
CCc1cccc(NC(=O)CN(C)S(=O)(=O)c2cccc3cccnc23)c1,-5.9,21.1,-19.6*,1.3,3.9,0.1,-7.72,-8.15,
COCC#Cc1ccc2c(c1)O[C@H](CN(C)C(=O)Nc1ccccc1F)[C@@H](C)CN([C@@H](C)CO)S2(=O)=O,-4.5,-10.3[16.7 µM],-3.8,nt,-8.9,4.5,nt,nt,
C[C@@H]1CCCCO[C@@H](CN(C)Cc2ccc(Cl)c(Cl)c2)[C@H](C)CN([C@H](C)CO)C(=O)c2cc(NC(=O)Nc3ccc4c(c3)OCO4)ccc2O1,2.7,29.3[16.7 µM],-7.2,nt,-7.2,0.3,nt,nt,
O=C(Nc1ccc(Cl)cn1)c1cc2c(s1)-c1ccccc1OC2,5.6,-31.4,-22.4*,-1.8,3.9,2.6,-7.2,?,
C[C@@H]1CN([C@H](C)CO)C(=O)c2cc(-c3cccc(F)c3)cnc2O[C@H]1CN(C)C(=O)c1cnccn1,15.5,-5.9[16.7 µM],1.3,nt,5.1,-0.8,nt,nt,
CCOc1ccccc1NC(=O)c1ccc2ccccc2c1,?,-5.2,-25.0*,-0.8,88.2*,-1.1,nt,?,HepG2 tox=2.55
CCOC(=O)CCSc1n[nH]c(=S)s1,-4.9,-11.7,-20.7*,-1.0,nt,nt,-14.4,-2.74,
O=C(CCn1cncn1)N1CCCC(N2CCN(c3cccc(C(F)(F)F)c3)CC2)C1 (centres undefined),10.1,2.8,-3.2,nt,nt,-0.1,nt,nt,
O=C(Nc1cc(F)ccc1F)N1CC(=O)N2[C@H](CO)[C@H](c3ccc(-c4ccc(F)cc4)cc3)[C@@H]2C1,0.2,nt,-7.7,nt,-4.6,nt,nt,nt,
COc1ccc(C2CN=NC23CCc2ccccc2C3=O)cc1 (centres undefined),-3.3,-0.1,-20.4*,-4.9,-6.4,-6.7,1.1,nt,
Cc1noc(C)c1NC(=O)N[C@@H]1C=C[C@H](CC(=O)N2CCCCC2)O[C@@H]1CO,10.7,-10.4[16.7 µM],4.6,-1.3,20.6,-2.7,nt,nt,
Cc1ccc(-c2ccc([C@H]3[C@@H](CO)N4CCCCN(C(=O)Nc5cccc(F)c5)C[C@H]34)cc2)cc1,-10.8,nt,-59.0,nt,-26.1,-2.8,nt,nt,

# Bioassay records (PubChem BioAssay)
